Experimental data reported in PMC6319256 (Bioorganic & medicinal chemistry letters, 2018).
Entries after “also recorded” stand apart in the source; their conditions may differ.

Key:
[1] = test system: K-Ras^G12C; conditions: cited from earlier work
[2] = biological target: T1, cathepsin L (Homo sapiens, UniProt P07711); conditions: cited from earlier work; for kinact: cathepsin L, range stated for both compounds and both enzymes
[3] = biological target: T2, Cathepsin B (Homo sapiens, UniProt P07858); conditions: cited from earlier work; for kinact: cathepsin B, range stated for both compounds and both enzymes
[4] = biological target: T1, cathepsin L; experiment: Cathepsin L inhibition kinetics; format: biochemical
[5] = biological target: T1, cathepsin L; experiment: Irreversibility study; format: biochemical; conditions: 50 μM compound preincubated with Cathepsin L (10 nM), gel filtration
How it was run: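 Test compound at 50 μM was preincubated with cathepsin L at 10 nM, then passed through a desalting spin column. Flow-through aliquots were assayed for recovery of enzyme activity at several time points.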

[6] = biological target: T2, Cathepsin B; experiment: Cathepsin B inhibition with and without preincubation; format: biochemical; conditions: with and without preincubation of the inhibitor
[7] = biological target: T3, Calpain I (Homo sapiens, UniProt P07384); experiment: Calpain I inhibition with and without preincubation; format: biochemical; conditions: with and without preincubation of the inhibitor
T3 sequence (P07384 1-714): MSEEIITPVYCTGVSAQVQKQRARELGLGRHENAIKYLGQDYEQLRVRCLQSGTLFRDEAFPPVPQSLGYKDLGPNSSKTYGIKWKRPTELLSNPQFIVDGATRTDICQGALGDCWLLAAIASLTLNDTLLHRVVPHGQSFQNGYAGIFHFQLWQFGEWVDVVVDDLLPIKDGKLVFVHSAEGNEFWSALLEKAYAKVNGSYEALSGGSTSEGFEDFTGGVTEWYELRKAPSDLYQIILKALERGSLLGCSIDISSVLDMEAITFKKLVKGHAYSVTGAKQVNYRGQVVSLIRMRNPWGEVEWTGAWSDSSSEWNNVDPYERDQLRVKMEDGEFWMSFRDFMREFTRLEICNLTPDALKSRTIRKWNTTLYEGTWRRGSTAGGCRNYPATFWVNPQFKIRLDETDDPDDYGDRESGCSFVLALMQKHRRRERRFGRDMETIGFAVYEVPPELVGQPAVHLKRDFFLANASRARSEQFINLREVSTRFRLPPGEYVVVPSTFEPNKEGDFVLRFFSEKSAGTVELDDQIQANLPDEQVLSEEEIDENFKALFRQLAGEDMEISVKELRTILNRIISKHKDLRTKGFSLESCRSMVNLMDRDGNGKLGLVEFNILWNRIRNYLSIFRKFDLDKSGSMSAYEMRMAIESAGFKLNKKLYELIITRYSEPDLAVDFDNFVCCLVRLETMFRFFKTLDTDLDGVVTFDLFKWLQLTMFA
T3 sequence (P04632 1-268 partner): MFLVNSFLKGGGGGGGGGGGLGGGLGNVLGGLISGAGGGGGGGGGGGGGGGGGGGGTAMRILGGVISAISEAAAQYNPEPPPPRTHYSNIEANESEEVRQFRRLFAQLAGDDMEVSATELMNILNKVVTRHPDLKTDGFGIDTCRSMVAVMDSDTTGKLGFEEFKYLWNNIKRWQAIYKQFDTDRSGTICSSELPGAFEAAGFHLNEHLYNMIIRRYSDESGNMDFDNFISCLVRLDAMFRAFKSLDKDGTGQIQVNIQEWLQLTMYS

[8] = biological target: T4, USP8 (Homo sapiens, UniProt P40818); experiment: USP8 inhibition with and without preincubation; format: biochemical; conditions: with and without preincubation of the inhibitor
T4 sequence (P40818 1-1118): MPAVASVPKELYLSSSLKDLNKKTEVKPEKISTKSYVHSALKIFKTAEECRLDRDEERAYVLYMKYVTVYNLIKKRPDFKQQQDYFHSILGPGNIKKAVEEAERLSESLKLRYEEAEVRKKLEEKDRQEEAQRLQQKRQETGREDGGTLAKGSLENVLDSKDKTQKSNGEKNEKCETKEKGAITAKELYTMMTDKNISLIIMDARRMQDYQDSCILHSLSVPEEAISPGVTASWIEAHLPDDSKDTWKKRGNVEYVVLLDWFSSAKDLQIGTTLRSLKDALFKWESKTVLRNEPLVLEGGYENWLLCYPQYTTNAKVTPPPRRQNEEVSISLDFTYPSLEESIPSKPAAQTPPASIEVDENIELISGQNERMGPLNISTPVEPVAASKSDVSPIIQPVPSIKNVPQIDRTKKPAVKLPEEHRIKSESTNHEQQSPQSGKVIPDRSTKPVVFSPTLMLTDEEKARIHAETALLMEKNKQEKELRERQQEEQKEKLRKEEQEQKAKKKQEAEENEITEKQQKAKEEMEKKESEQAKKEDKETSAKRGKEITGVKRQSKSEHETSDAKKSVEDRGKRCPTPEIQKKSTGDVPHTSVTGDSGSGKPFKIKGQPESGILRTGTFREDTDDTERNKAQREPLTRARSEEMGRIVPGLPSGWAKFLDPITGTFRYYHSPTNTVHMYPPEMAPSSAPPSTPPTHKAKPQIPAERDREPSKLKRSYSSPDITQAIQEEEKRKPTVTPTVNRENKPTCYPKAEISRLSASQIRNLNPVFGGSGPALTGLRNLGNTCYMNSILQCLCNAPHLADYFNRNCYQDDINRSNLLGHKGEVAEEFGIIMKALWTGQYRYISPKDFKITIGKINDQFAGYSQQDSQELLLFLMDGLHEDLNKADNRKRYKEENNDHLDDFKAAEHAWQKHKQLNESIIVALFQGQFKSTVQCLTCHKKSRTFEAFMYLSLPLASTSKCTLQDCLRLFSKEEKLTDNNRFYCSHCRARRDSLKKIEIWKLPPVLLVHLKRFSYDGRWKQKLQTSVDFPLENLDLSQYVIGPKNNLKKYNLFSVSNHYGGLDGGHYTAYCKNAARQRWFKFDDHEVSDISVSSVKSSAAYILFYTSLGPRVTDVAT

T1 sequence (P07711 114-333): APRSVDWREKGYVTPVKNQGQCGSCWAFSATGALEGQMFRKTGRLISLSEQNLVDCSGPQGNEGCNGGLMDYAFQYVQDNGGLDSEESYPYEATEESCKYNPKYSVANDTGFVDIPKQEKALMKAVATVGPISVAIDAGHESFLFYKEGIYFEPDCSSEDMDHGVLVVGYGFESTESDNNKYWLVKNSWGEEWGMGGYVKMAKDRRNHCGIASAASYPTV

SMILES: C=CC(=O)N1CCN(c2ncnc3c(F)c(-c4c(O)cccc4F)c(Cl)cc23)CC1 [ARS-1620]
- activity in vivo [1]: active in vivo

SMILES: O=C(N[C@H](/C=C/S(=O)(=O)c1ccccc1)CCc1ccccc1)[C@H](Cc1ccccc1)NC(=O)N1CCOCC1 [compound 7]
- kinact [2]: 0.17 to 0.36 s⁻¹
- selectivity cathepsin L vs B as judged by Ki values [2]: more selective at inhibiting cathepsin L
- kinact [3]: 0.17 to 0.36 s⁻¹

SMILES: O=C(N[C@H](/C=C/S(=O)(=O)c1ccccc1)CCc1ccccc1)[C@H](Cc1cc(I)c(O)c(I)c1)NC(=O)N1CCOCC1 [compound 8]
- kinact [2]: 0.17 to 0.36 s⁻¹
- selectivity cathepsin L vs B as judged by Ki values [2]: reversed selectivity
- kinact [3]: 0.17 to 0.36 s⁻¹
- potency for cathepsin B (kinact/Ki values) ([3]; relative to compound 7): increased potency

SMILES: C[C@@H](Oc1ccc(Br)cc1Br)C(=O)NC/C=C/S(C)(=O)=O [compound 11]
- inhibition of cathepsin L [4]: time and dose dependent inhibition

SMILES: CS(=O)(=O)/C=C/CNC(=O)COc1ccc(Br)cc1Br [compound 13]
- mode of inhibition (shift of substrate Km) ([4]; varying concentrations of compound): substrate competitive inhibitor
- reversibility of inhibition [5]: irreversibly
- inhibition of Cathepsin B [6]: did not inhibit; also recorded: does not inhibit
- inhibition of Calpain I [7]: did not inhibit; also recorded: does not inhibit
- inhibition of USP8 [8]: did not inhibit; also recorded: does not inhibit
